# A selection: hits, their analogues and other compounds. The true share with any hit is near 2.1%.
# RanGTP-Impb inh = disruptors of Ran-importin-beta complex formation – biochemical, FRET, CFP-Ran, YFP-importin-beta, homogeneous, primary screen. 300,000 compounds, 1.1% hits. inhibition, % (test concentration not listed). cell-free CFP-Ran/YFP-importin-beta FRET ratio;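 active means more than half of the replicate wells show a fall in the fluorescence ratio signal beyond about 16%, limit read from the data, passing the limit was not always enough; inconclusive means exactly half of the replicate wells pass the set limit; inactive means fewer than half of replicates pass the limit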;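 further: 0% = DMSO wells and 100% = Ran loaded with GDP instead of GTP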
# Calpain2 inh = calpain II (pig) inhibition; AID 1236; purified calpain II, fluorogenic peptide substrate, 30 min; 220,000 compounds, 0.37% hits; inhibition, % at 16 µM;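 active means inhibition above about 50%, limit read from the data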
# Runt-SMMHC FRET = blocks binding of human RUNX1 Runt domain to CBFb-SMMHC. Q01196+Q13951. 220,000 compounds, 0.74% hits. AID 1434. Cerulean-Runt/Venus-CBFb-SMMHC FRET ratio 530/480, 1 h. inhibition, % at 20 µM;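 active means mean inhibition across duplicate retests at 20 µM reaching about 50%, limit read from the data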;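 further: 0% = DMSO wells and 100% = wells with excess untagged CBFb-SMMHC; inhibitors lower the FRET ratio by blocking Runt binding to CBFb-SMMHC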
# Target sequence (Q01196 whole entry, looked up, the tested form may be a part): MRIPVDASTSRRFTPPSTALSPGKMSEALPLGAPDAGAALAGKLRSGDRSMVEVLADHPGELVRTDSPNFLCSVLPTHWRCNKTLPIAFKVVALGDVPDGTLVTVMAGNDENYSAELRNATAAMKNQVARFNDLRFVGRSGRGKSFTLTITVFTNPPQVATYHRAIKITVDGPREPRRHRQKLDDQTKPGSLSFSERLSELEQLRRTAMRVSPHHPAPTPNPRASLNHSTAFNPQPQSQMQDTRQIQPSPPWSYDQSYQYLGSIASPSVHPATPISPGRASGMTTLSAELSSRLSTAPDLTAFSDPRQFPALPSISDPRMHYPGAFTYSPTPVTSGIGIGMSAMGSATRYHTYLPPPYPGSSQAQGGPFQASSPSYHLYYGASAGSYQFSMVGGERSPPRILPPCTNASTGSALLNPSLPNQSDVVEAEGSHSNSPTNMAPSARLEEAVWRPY
# Target sequence (Q13951 whole entry, looked up, the tested form may be a part): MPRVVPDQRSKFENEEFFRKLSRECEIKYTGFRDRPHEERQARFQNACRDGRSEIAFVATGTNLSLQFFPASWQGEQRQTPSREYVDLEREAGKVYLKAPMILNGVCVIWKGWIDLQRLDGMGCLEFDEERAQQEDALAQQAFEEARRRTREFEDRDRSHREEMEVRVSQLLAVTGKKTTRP
# Runt-CBFb FRET = Runt domain-CBFb interaction inhibition; 220,000 compounds, 0.46% hits; Q01196+Q13951; AID 1496; inhibition, % at 20 µM; Cerulean-Runt/Venus-CBFb FRET ratio 530/480, 1 h;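 active means inhibition over about 50% at 20 µM in the single-dose screen, limit read from the data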;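 further: 0% = DMSO wells and 100% = excess unlabeled CBFb competitor control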
#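 Reagent – Venus-CBFb binding partner, 100 nM · Assay system – Cerulean-tagged RUNX1 Runt domain (FRET donor) fusion protein · Input – 100 nM per protein · Incubation – two 1 h room-temperature incubations shielded from light · Measured by – FRET fluorescence · Medium – Tris buffer pH 7.5 with salts and BSA · Benchmarks – unlabeled CBFb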
# FAS TE block = blocks the thioesterase domain of human fatty acid synthase; recombinant FAS-TE, OMFH fluorogenic substrate, fluorescence endpoint; inhibition, % at 15 µM; 360,000 compounds, 0.67% hits;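 active means compounds whose normalised, plate-corrected inhibition of enzyme fluorescence in the single-dose primary screen is 50% or more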;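 further: 0% = DMSO with enzyme and 100% = substrate without enzyme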
# * = called active by the depositor; i = inactive; ? = inconclusive; · = no result shown.
SMILES,RanGTP-Impb inh,Calpain2 inh,Runt-SMMHC FRET,Runt-CBFb FRET,FAS TE block
CN1/C(=C/C(=O)c2ccc(Cl)cc2)Sc2cc3c(cc21)OCO3,36.1*,32.2,-78.6,-56.3,-12.7
CCCOc1ccc(C(=O)NNC(=O)CCNC(=O)c2ccco2)cc1OC,6.6,·,·,·,-13.9
Fc1ccc(-c2csc(-c3cccnc3)n2)cc1F,-4.7,·,·,·,7.8
Cc1ccc(S(=O)(=O)N(C)C)cc1NC(=S)NC(C)CCC(C)C (centres undefined),1.4,6.0,-0.9,0.0,42.5
Cc1c(C(=O)Nc2ccc(F)cc2)oc2ccc(S(=O)(=O)N3CCC4(CC3)OCCO4)cc12,4.5,-57.9,-1.1,-2.1,36.2
Cc1ccccc1-n1c(=O)cc(N2CCCCCC2)[nH]c1=O,144.7*,-9.9,0.4,·,-7.3
CC(Nc1cccc(C(=O)NC2CC2)c1)c1nnc(-c2ccccc2)o1 (centres undefined),·,·,·,·,-8.0
c1ccc2nc(N3CCN(Cc4ccc5c(c4)OCO5)CC3)cnc2c1,1.6,9.1,-0.7,0.4,5.6
O=C(Nc1ccon1)Nc1ccc(F)cc1F,0.2,·,·,·,-2.5
CCCCN(C)C1=CC2=CC(=C(C#N)C#N)CCC2CC1 (centres undefined),92.0*,-0.5,58.5*,28.5,-171.7
Cc1cc(NS(=O)(=O)c2ccc(NC(=S)NC(=O)c3ccccc3)cc2)no1,2.1,14.3,-2.7,10.1,-10.7
CC(CCc1ccccc1)NC(=O)CSc1cccc[n+]1[O-] (centres undefined),-2.1,53.2*,0.3,-0.4,-4.6
C[C@]12C(=O)N(c3cccc(Cl)c3)C(=O)N1[C@H]1c3ccccc3OC[C@@H]1[C@H]2c1ccccc1,6.5,·,·,·,75.8*
CN1CCN(NC(=O)c2cc(-c3ccc(Br)s3)nc3ccccc23)CC1,?,·,·,·,2.0
COc1ccc(/C=C2\N=C(c3ccccc3)N(c3ccc(C(=O)O)cc3)C2=O)cc1OC,25.8*,-9.6,-19.1,-8.8,-2.7
Cn1c2c(c(=O)n(C)c1=O)[C@@]1(C(=O)Nc3ccccc31)C(C#N)=C(N)O2,0.6,21.7,2.2,-6.2,-3.9
O=C(Nc1ccc(Oc2cccnc2)cc1)c1cccc([N+](=O)[O-])c1,-0.1,34.9,2.7,-1.4,57.4*
O=C(CN1C(=O)c2ccccc2C1=O)Nc1cccc([N+](=O)[O-])c1,21.4*,28.5,5.8,-0.4,8.7
Cc1nc2ccc([N+](=O)[O-])cc2c(=O)n1Cc1cccc(F)c1,2.2,·,·,·,41.0
CCN(CC)C1=CC2=CC(=C(C#N)C#N)CCC2CC1 (centres undefined),·,-1.9,82.6*,4.2,-182.6
Cc1c(C(=O)N2CCN(c3ccc([N+](=O)[O-])cc3)CC2)oc2ccccc12,·,·,·,·,31.1
COc1ccc(CNC(=O)C(c2ccc(C)cc2)N(Cc2cccs2)C(=O)c2ccc3c(c2)OCCO3)cc1 (centres undefined),1.2,-73.4,0.9,-8.0,33.5
CCOC(=O)c1cc2c(=O)n3cc(C)ccc3nc2n(Cc2cccnc2)c1=N,·,·,41.7,10.5,·
CCCNC(=O)c1c(N)n(-c2cccc(OC)c2)c2nc3ccccc3nc12,79.7*,i,-19.9,62.4*,19.2
CCn1c(C)c(C(C)=O)c(N2CCN(c3ccc(F)cc3)CC2)nc1=S,20.5*,-14.7,0.4,23.4,-6.3
SMILES,RanGTP-Impb inh,Calpain2 inh,Runt-SMMHC FRET,Runt-CBFb FRET,FAS TE block
O=C(c1ccc2c(c1)OCO2)N1CCN(S(=O)(=O)c2ccc(Br)cc2Cl)CC1,·,·,·,·,16.5
O=C(c1cnc2sccn2c1=O)N(Cc1ccccc1)c1ccccn1,-5.9,85.2*,3.5,1.7,-0.8
O=C(Nc1cnn(Cc2ccc(F)cc2)c1)c1cc2nc(-c3ccco3)cc(C(F)(F)F)n2n1,3.2,90.8*,11.9,1.8,-6.4
Nc1c(N)c2ccccc2oc1=O,20.2*,-7.5,-11.8,1.7,-9.0
CC1=Nc2ccccc2N=C(NC(=O)CN2CCN(c3ccc(F)cc3)CC2)C1c1ccccc1 (centres undefined),-1.2,-26.4,-0.6,-1.1,21.5
CCN1C(=O)N/C(=C/c2ccc(Sc3ccc(C)cc3)o2)C1=O,22.7*,-0.2,18.7,5.2,7.4
CCCNC(=O)Cn1sc2nc(C)cc(C)c2c1=O,-4.1,-27.4,60.5*,13.9,-4.6
O=C(Nc1cc(Sc2nc3ccccc3s2)cc([N+](=O)[O-])c1)c1ccccc1,0.1,2.3,1.6,3.0,17.4
N=c1c(C(=O)NCc2ccc(F)cc2)cc2c(=O)n3ccccc3nc2n1Cc1ccco1,2.5,-171.8,·,69.4*,4.8
NC(=O)c1ccc(-n2nnnc2SCC(=O)Nc2ccccc2-c2ccccc2)cc1,-4.4,64.6*,3.2,0.1,-0.7
